From ChEMBL document CHEMBL2169822, “Discovery and optimization of 1,3,4-trisubstituted-pyrazolone derivatives as novel, potent, and nonsteroidal farnesoid X receptor (FXR) selective antagonists” (J Med Chem, 2012)
Calls of active or inactive are those of the source. No cut-off for these calls is given here.

Experiments:
[1] = biological target: T1, Oxysterols receptor LXR-alpha (Homo sapiens) (UniProt Q13133); test: Antagonist activity at recombinant LXRalpha LBD expressed in HEK293T cells co-expressing GAL4 DBD assessed as inhibition of TO901317-induced transactivation at 20 uM by luciferase reporter gene assay; assay type: functional, cell-based; settings: HEK-293T
T1 sequence (whole entry): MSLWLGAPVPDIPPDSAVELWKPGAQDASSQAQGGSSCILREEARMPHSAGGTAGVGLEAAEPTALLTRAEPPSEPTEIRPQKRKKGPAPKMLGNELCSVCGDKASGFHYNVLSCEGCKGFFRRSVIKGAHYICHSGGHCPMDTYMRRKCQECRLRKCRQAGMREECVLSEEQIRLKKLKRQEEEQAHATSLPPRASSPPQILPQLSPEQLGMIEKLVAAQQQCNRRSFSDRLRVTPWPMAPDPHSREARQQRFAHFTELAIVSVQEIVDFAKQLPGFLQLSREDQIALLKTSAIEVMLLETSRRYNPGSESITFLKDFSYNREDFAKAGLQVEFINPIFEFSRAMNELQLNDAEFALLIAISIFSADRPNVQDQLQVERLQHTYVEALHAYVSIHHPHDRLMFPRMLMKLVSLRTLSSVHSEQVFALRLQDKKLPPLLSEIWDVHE
How it was run: (§1)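 One-hybrid assay in HEK293T cells cotransfected with a Gal4 DBD–NR-LBD fusion (RXRα, LXRα, GR, PR, PPARδ or PPARγ) plus UAS-TK-Luc reporter. Compound was 20 μM, given alone or with agonist: 9cRA 0.1 μM (RXRα), TO901317 0.5 μM (LXRα), dexamethasone 50 nM (GR), progesterone 100 nM (PR), GW1516 10 μM (PPARδ), rosiglitazone 10 μM (PPARγ). Luciferase read-out; three independent experiments.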

[2] = test system: Mus musculus; test: Reduction of hepatic triglyceride level in cholesterol-fed C57BL/6 mouse administered orally after 10 days; assay type: functional, organism-based
How it was run: (§2)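 Male C57BL/6 mice, 8–12 weeks old, were randomized into five groups of nine. Control mice had ground chow; the other groups had chow with 2% cholesterol. Compound (50 or 100 mg/kg) or reference (100 mg/kg) was suspended in 0.5% CMC-Na and given by oral gavage; control and vehicle mice got 0.5% CMC-Na. Serum and hepatic triglyceride and total cholesterol were measured.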

[3] = biological target: T1, Oxysterols receptor LXR-alpha (Homo sapiens); test: Agonist activity at recombinant LXRalphaLBD expressed in HEK293T cells co-expressing GAL4 DBD at 20 uM by transactivation assay; assay type: functional, cell-based; settings: HEK-293T; how it was run: as §1
[4] = Oral bioavailability in Sprague-Dawley rat at 50 mg/kg by LC-MS/MS analysis; assay type: ADME, organism-based; settings: in vivo
[5] = test system: HEK-293T; test: Antagonist activity at FXRalpha/RXRalpha expressed in HEK293T cells co-expressing GAL4 DBD assessed as inhibition of CDCA-induced transactivation at 40 uM after 18 hrs by luciferase reporter gene assay; assay type: functional, cell-based; settings: Homo sapiens
How it was run: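 FXR transactivation in HEK293T cells transiently transfected with pcDNA3.1-FXRα, pcDNA3.1-RXRα, pGL3-FXRE-Luc and pRL-SV40 Renilla vector. Medium was replaced 6 h after transfection with medium holding compound at varied concentrations, with or without 20 μM CDCA, for 18 h. Read-out was dual-luciferase. Three independent experiments.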

[6] = Binding affinity to FXRalphaLBD assessed as fluorescence quenching after 1 hr
How it was run: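 Untagged FXRαLBD (His-tag removed with thrombin; Ni-NTA and ion exchange purified), 1 μM, was incubated with varied compound concentrations for 1 h at 4 °C. Tryptophan fluorescence was read at 25 °C: excitation 280 nm, emission 300–400 nm, 5 nm slits. KD was fitted from quenching.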

[7] = biological target: T2, Bile acid receptor (Homo sapiens) (UniProt Q96RI1); test: Antagonist activity at human FXR in human HepG2 cells assessed as reduction in triglyceride level at 10 uM after 24 hrs; assay type: functional, cell-based
T2 sequence (whole entry): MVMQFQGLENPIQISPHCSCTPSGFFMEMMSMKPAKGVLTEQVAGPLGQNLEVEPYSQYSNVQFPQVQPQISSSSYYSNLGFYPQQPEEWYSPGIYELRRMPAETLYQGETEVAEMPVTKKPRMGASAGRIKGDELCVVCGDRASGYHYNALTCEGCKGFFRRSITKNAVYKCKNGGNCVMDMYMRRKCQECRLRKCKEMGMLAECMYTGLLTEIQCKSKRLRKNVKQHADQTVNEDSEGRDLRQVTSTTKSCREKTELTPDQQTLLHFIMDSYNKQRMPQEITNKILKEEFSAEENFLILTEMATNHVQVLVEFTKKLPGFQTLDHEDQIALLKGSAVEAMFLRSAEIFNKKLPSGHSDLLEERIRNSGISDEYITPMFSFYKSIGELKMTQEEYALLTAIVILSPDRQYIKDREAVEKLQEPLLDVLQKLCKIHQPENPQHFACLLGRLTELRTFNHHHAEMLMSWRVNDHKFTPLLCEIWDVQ
How it was run: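 HepG2 cells were serum-starved overnight in FBS-free DMEM, then given DMSO or compound for 24 h in serum-free DMEM. Cells were lysed in RIPA buffer, sonicated on ice and centrifuged at 12000 rpm, 4 °C. Triglyceride and total cholesterol in the cleared lysate were measured by kits, with total protein by BCA. At least three experiments.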

[8] = biological target: T2, Bile acid receptor (Homo sapiens); test: Antagonist activity at human FXR in human HepG2 cells assessed as inhibition of CDCA induced SREBP1c gene expression at 5 to 40 uM after 24 hrs by RT-PCR analysis; assay type: functional, cell-based
How it was run: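 HepG2 cells in 6-well plates were treated with varied concentrations of compound, with or without 100 μM CDCA, for 24 h. Total RNA was taken with TRIzol and cDNA made by reverse transcription. Cyp7A1, SHP, BSEP and SREBP1c mRNA were measured by quantitative RT-PCR and normalized to β-actin. Three independent experiments.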

[9] = test system: Mus musculus; test: Reduction of hepatic triglyceride level in cholesterol-fed C57BL/6 mouse at 50 mg/kg, po after 10 days; assay type: functional; set-up: scale not given: the % may be the effect or the level left; how it was run: as §2

inhibition [1]: inactive
Activity [3]: inactive
bioavailability [4]: < 5%
Activity [6]: Dose-dependent effect
Kd [6]: 23.1 µM
inhibition [7]: 35.2%
inhibition [8]: Active
SMILES: COc1cc(/C=C2\C(=O)N(c3cccc([N+](=O)[O-])c3)N=C2c2ccccc2)ccc1O
Activity [2]: Dose-dependent effect
inhibition [5]: Active
Activity [9]: 43.5%
